Screens from PubChem BioAssay.
CAL PDZ FP-1 = untagged CAL PDZ binding inhibitors, primary screen, biochemical, fluorescence polarization, HTS | Golgi-associated PDZ and coiled-coil motif-containing protein (Homo sapiens), Q9HD26 | 300,000 compounds, 0.92% hits | inhibition, % at 24.9 µM | purified CAL PDZ, TMR-peptide fluorescence polarization, 1 h;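 active = mean inhibition of at least 30% with at least half of replicates also reaching 30%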
Rin1 Abl inh = inhibitors of Rin1-Abl protein binding, primary screen, biochemical, TR-FRET; Tyrosine-protein kinase ABL1 (Homo sapiens) + Ras and Rab interactor 1 (Homo sapiens), …; inhibition, % at 7.35 µM; 360,000 compounds, 0.4% hits; AID 588664, 2011; in the data active = inhibition above about 5%, passing the limit was not always enough
CAL PDZ FP-2 = CAL PDZ peptide-binding inhibitors, primary screen, biochemical, fluorescence polarization, Cer-tagged CAL PDZ, HTS. purified CAL PDZ, TMR-peptide fluorescence polarization, 1 h. 330,000 compounds, 0.02% hits. inhibition, % at 20 µM. AID 504414, 2011;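 active = highest replicate inhibition of at least 40%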
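Material – purified CerCALP PDZ construct · Detection – FP readout, S and P plane fluorescence · Measure – percent inhibition from loss of millipolarization · Controls – unlabelled peptide for full inhibition, DMSO wells as neutral · Probe or stimulus – TMR-labelled reporter peptide T*-PRC34 bound in PDZ groove · Times – 1 h at RT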
PDI inh = inhibitors of human PDI, primary screen, biochemical, turbidity, single point, plate reader. Protein disulfide-isomerase (Homo sapiens), P07237. PDI insulin aggregation turbidity, A650, 90 min. inhibition, % at 10 µM. 350,000 compounds, 0.052% hits. AID 588391, 2011;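 active = mean inhibition across replicates of 30% or more, whatever share of single replicates reach that level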
ERp5 inh = inhibitors of ERp5-driven insulin aggregation, primary screen, biochemical, turbidity, absorbance 650 nm, single point | Protein disulfide-isomerase A6 (Homo sapiens), Q15084 | 90 min | inhibition, % at 9.99 µM | 350,000 compounds, 0.05% hits | AID 651711, 2012;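 active = mean replicate inhibition above about 25%, with every replicate also reaching it, limit read from the data, passing the limit was not always enough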
Target sequence (Q15084 whole entry, looked up): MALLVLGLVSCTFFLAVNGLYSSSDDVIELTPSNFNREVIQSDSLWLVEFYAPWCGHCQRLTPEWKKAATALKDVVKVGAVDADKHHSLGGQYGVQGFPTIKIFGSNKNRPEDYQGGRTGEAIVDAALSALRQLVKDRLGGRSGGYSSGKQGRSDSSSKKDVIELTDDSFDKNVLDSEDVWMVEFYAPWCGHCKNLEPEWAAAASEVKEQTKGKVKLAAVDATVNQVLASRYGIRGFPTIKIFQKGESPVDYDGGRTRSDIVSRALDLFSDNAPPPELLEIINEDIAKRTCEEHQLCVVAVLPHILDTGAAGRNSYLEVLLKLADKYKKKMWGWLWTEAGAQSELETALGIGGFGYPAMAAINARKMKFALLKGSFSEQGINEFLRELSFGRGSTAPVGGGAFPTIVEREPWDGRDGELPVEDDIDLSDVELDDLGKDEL
ERAP1 HTS inh = human ERAP1 aminopeptidase inhibitors, primary screen, biochemical, single point, plate reader | recombinant ERAP1, Leu-AMC fluorescence, 60 min | inhibition, % at 10.7 µM | 340,000 compounds, 0.15% hits | AID 652197, 2013;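 active = mean replicate inhibition of at least 30%, or all replicates individually reaching that 30% level; inactive = mean below 30% and not every replicate reaching it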
Rin1-Abl confirm = Rin1-Abl binding inhibitor retest, confirmation, biochemical, TR-FRET; shares compounds with Rin1 Abl inh; inhibition, % at 7.35 µM; 1,300 compounds, 49% hits; purified proteins; AID 602124, 2011
GFP quencher = GFP fluorescence inhibitors and quenchers, artefact control for Rin1-Abl interaction inhibitor project, biochemical; shares compounds with Rin1 Abl inh; inhibitors/quenchers counterscreen; inhibition, % at 6.75 µM; 1,300 compounds, 8.5% hits;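 also: ABL1-eGFP fusion protein alone without its partner RIN1-SBP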
GFP quench dose = GFP fluorescence inhibitors and quenchers, dose response, artefact control for Rin1-Abl interaction inhibitor project, biochemical; IC50, µM; GFP fluorescence interference/quenching counterscreen; shares compounds with Rin1 Abl inh; 230 tested, under 10 active; AID 602182, 2012; call rule not given here;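 also: ABL1-eGFP fusion protein alone without its RIN1 binding partner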
Hits are given with their value; . = inactive; / = no result given. Rows were chosen to be rich in hits. Some 1.1% of all compounds tested hit in one or more screens of this group. Rule as the data show it, unless noted: active = inhibition above about 6.5%; inactive = the rest.

SMILES	CAL PDZ FP-1	Rin1 Abl inh	CAL PDZ FP-2	PDI inh	ERp5 inh	ERAP1 HTS inh	Rin1-Abl confirm	GFP quencher	others
COc1ccc(S(=O)(=O)N2CCCC2)c(Cl)c1Cl	.	9.9	.	.	.	.	.	.
O=C(C[C@@H]1CC[C@H](NC(=O)C2CCC2)[C@H](CO)O1)NCCCN1CCOCC1	/	/	/	/	.	.	/	/
COC(=O)COc1cccc(NC(=O)COc2ccccc2)c1	.	7.5	.	.	/	/	.	.
CN(C)CC(=O)N[C@@H]1CC[C@@H](CCn2cc(CN(C)C)nn2)O[C@H]1CO	/	/	/	/	.	.	/	/
CCc1nnc(NC(=O)C2CSC3(C)CCC(=O)N23)s1 (centres undefined)	.	.	.	.	.	.	/	/
Cc1cc(=O)n2nc(N3CCCC(C(=O)N4CCc5ccccc54)C3)sc2n1 (centres undefined)	.	12.7	.	.	/	/	16.6	.
Cc1ccsc1C(=O)NNC(=O)c1ccc(NS(=O)(=O)c2cccs2)cc1	.	10	.	.	.	.	.	.
C[C@@H]1CN([C@H](C)CO)C(=O)c2cc(NC(=O)Nc3ccc(C(F)(F)F)cc3)ccc2O[C@@H](C)CCCCO[C@@H]1CN(C)C(=O)C1CCCCC1	/	/	/	/	.	.	/	/
CC(=O)c1c(C)cc(C)c(CSc2nnc(-c3ccco3)o2)c1C	.	5.4	.	.	/	/	.	.
CC=Cc1ccc2n(c1=O)C[C@@H]1[C@@H](CO)[C@H](C(=O)NCCc3ccccc3)N(C(=O)CC)[C@H]21 (mixture of isomers)	/	/	/	/	.	.	/	/
O=C(O)CCCC[C@@H]1SC[C@@H]2NC(=O)N[C@@H]21	.	83.9	.	/	.	.	92.9	.	GFP quench dose=.
CCN(CC)CCn1c(=S)[nH]c2ccccc2c1=O	.	.	.	.	/	/	/	/
O=c1c2ccccc2ncn1Cc1ccc(Cl)c(Cl)c1	.	6.3	.	.	.	.	.	.
Cc1ccc(C(C)C)c(OCCn2ccnc2C)c1	.	.	.	.	.	.	/	/
Cc1ccc(N2CCN(C(=O)CN3C(=O)c4ccccc4C3=O)CC2)cc1	.	.	.	.	/	/	/	/
COCC(=O)N(C)C[C@@H]1[C@@H](c2ccc(-c3ccccc3)cc2)[C@H](CO)N1C(C)=O	/	/	/	/	.	.	/	/
Cn1c(CCC(=O)Nc2ccc(N3CCOCC3)cc2)nc(=O)c2ccccc21	.	9.6	.	.	/	/	.	.
CCCn1nc(C(=O)N(C)CC(=O)Nc2ccc(OCC)c(OCC)c2)c2ccccc2c1=O	.	21.2	.	.	.	.	34.3	.	GFP quench dose=.
C#CCO[C@@H]1C[C@H](n2ccc(NC(=O)c3ccccc3)nc2=O)O[C@@H]1CO	.	10	.	.	.	.	.	.
CN(CCc1ccccc1)C(=O)c1ccc(NC(=O)Cc2ccc(NC(=O)C3CCN(C(=O)C4CC4)CC3)cc2)cc1	.	13	.	.	.	.	15	.
O=C(N[C@H]1CC[C@@H](CCNS(=O)(=O)c2ccc(F)cc2)O[C@@H]1CO)c1cccc(F)c1	/	/	/	/	.	.	/	/
